This passage reports IC50 and Activity results from ChEMBL document CHEMBL1143300, “Synthesis and activity evaluation of benzoylurea derivatives as potential antiproliferative agents” (Bioorg Med Chem Lett, 2009).

The source made the active and inactive calls. The rule behind the calls is not given here.

Holding throughout (assay type): functional, cell-based
Assay [1] deals with HepG2. The assay is described as follows: Antiproliferative activity against human HepG2 cells after 72 hrs by MTT assay. To be noted: HepG2, 72 h. A digest of the protocol: (§1)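 MTT read-out of tumour cell proliferation after 72 h of drug exposure. IC50 is the drug concentration giving 50% inhibition of proliferation. Each experiment was repeated three times under identical conditions.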
Background: Tetrazolium assays rely on reduction of a dye to a coloured formazan, in cell work by metabolically active cells.

Assay [2] has as its system CCRF-CEM. The assay is described as follows: Effect on necrosis-mediated morphological changes in human CEM cells assessed as destruction of cytoplasm and nucleic membrane at IC75 after 12 hrs by Giemsa staining. In a few lines: (§2)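 After 12 h of drug incubation, CEM cells were spun onto slides by cytospin, air-dried, fixed with methanol and Giemsa-stained. Morphology was examined at 400× magnification.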

Assay [3] deals with Bel-7402. The assay is described as follows: Antiproliferative activity against human Bel7402 cells after 72 hrs by MTT assay. The note with it: Bel-7402, 72 h. A digest of the protocol:
as §1

In assay [4] the test system is SMMC-7721. The assay is described as follows: Antiproliferative activity against human SMMC7721 cells after 72 hrs by MTT assay. The note with it: SMMC-7721, 72 h. In a few lines:
as §1

In assay [5] the test system is CCRF-CEM. Briefly: Antiproliferative activity against human CEM cells after 72 hrs by MTT assay. In a few lines:
as §1

Assay [6] deals with CCRF-CEM. The assay is described as follows: Effect on apoptosis-mediated morphological changes in human CEM cells at 3.2 uM after 12 hrs by Giemsa staining. In a few lines:
as §2

In assay [7] the test system is CCRF-CEM. Briefly: Cell cycle arrest in human CEM cells assessed as accumulation at G2/M phase at 0.1 uM after 12 hrs by flow cytometry. A digest of the protocol: (§3)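 CEM cells were left untreated or drug-exposed for 12 h at 37 °C, then collected, fixed in methanol and DNA-stained with a fluorescent dye. Cell-cycle distribution was read by flow cytometry using a conventional cell cycle protocol, with untreated cells as reference.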
(In general: In flow cytometry, cells or beads pass a laser one at a time.)

In assay [8] the test system is CCRF-CEM. The assay is described as follows: Cell cycle arrest in human CEM cells assessed as accumulation at G2/M phase at 3.2 uM after 12 hrs by flow cytometry. To be noted: 0.1 uM, in the assay text read “0.1 uM” for “3.2 uM”. In a few lines:
as §3

Assay [9] has as its system CCRF-CEM. Briefly: Cell cycle arrest in human CEM cells assessed as accumulation at G2/M phase at 0.69 uM after 12 hrs by flow cytometry. In a few lines: as §3
Assay [10] deals with CCRF-CEM. Briefly: Effect on necrosis-mediated morphological changes in human CEM cells assessed as destruction of cytoplasm and nucleic membrane at 0.69 uM after 12 hrs by Giemsa staining. In a few lines: as §2

In general, IC50 refers to the concentration that inhibits the measured activity by half. Consider `O=C(CBr)Nc1cccc(C(=O)NC(=O)Nc2ccccn2)c1`, for which the IC50 in assay [1] worked out at 900 nM; in assay [3], 1200 nM; in assay [4] it was 0.93 µM; in assay [5], 0.7 µM. For the same molecule, in assay [2], the result was Active.

`CNC(=O)NC(=O)c1cccc(NC(=O)CBr)c1`: in assay [5], the IC50 turned out to be 3.16 µM.

Take `CNC(=O)NC(=O)c1cccc(NC(=O)C(C)Cl)c1` (configuration not stated): the IC50 in assay [5] was > 20 µM.

Take `CC(Br)C(=O)Nc1cccc(C(=O)NC(N)=O)c1` (configuration not stated): the IC50 came to 1200 nM in assay [1], 1120 nM in assay [3] and 9.26 µM in assay [4]. In [6], the result was Active.

For the molecule `O=C(CBr)Nc1cccc(C(=O)NC(=O)Nc2ccccc2)c1`, the IC50 in [5] worked out at 5.01 µM.

In the case of `CNC(=O)NC(=O)c1cccc(NC(=O)CCl)c1`, the IC50 in assay [5] worked out at 9.1 µM.

For the molecule `CC[C@]1(O)C[C@H]2CN(CCc3c([nH]c4ccccc34)[C@@](C(=O)OC)(c3cc4c(cc3OC)N(C=O)[C@H]3[C@@](O)(C(=O)OC)[C@H](OC(C)=O)[C@]5(CC)C=CCN6CC[C@]43[C@@H]65)C2)C1` [VINCRISTINE], the result in [7] and in assay [8] was Active. Further, the 50% inhibitory concentration (IC50) in assay [3] was 40 nM; in assay [4], 52.2 µM.

`CC(Br)C(=O)Nc1cccc(C(=O)NC(=O)Nc2ccccn2)c1` (configuration not stated) came in with an IC50 in assay [5] of 6.23 µM.

In assay [5], `CC(Br)C(=O)Nc1cccc(C(=O)NC(=O)Nc2ccc3c(c2)OCO3)c1` (configuration not stated) returned an IC50 of 12.1 µM.

Turning to `CC(Br)C(=O)Nc1cccc(CC(=O)NC(N)=O)c1` (configuration not stated), the IC50 in assay [5] is > 20 µM.

For the molecule `CNC(=O)NC(=O)c1cccc(NC(=O)C(C)Br)c1` (configuration not stated), the IC50 in [5] came to 9.32 µM.

`O=C(CBr)Nc1cccc(C(=O)NC(=O)Nc2ccc3c(c2)OCO3)c1`: in [5], the half-maximal inhibitory concentration (IC50) stood at 1.5 µM.

`COc1cc(NC(=O)NC(=O)c2cccc(NC(=O)CBr)c2)cc(OC)c1OC`: in [9], the result was inactive. The IC50 in assay [1] was 820 nM; in [3], 1400 nM; in assay [4], 0.67 µM; in [5], 0.33 µM. For the same molecule, the result in assay [10] was Active.

The molecule `NC(=O)NC(=O)Cc1cccc(NC(=O)CCl)c1` registered an IC50 in assay [5] of 12.6 µM.

For the molecule `CC(Br)C(=O)Nc1cccc(C(=O)NC(=O)Nc2ccccc2)c1` (configuration not stated), the 50% inhibitory concentration (IC50) in assay [5] is > 20 µM.

For the molecule `COc1cc(NC(=O)NC(=O)c2cccc(NC(=O)C(C)Br)c2)cc(OC)c1OC` (configuration not stated), the IC50 in [5] worked out at 1.33 µM.

On to `NC(=O)NC(=O)/C=C/c1cccc(NC(=O)CBr)c1`, for which, in [5], the IC50 was determined as 1.38 µM.
